Assay results as given in ChEMBL document CHEMBL4715693, “Synthesis and antiviral properties of novel indole-based thiosemicarbazides and 4-thiazolidinones” (Bioorg Med Chem, 2016).
In brackets after ≈: the same amount, converted by molar mass.

Tests used:
[1] = tested on: Vesicular stomatitis virus; assay: Antiviral activity against Vesicular stomatitis virus infected in human HeLa cells assessed as reduction in virus-induced cytopathic effect incubated for 3 to 6 days by light microscopic analysis; type: functional, organism-based
In short: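 CPE reduction assay: virus and serial compound dilutions added together to subconfluent HeLa (vesicular stomatitis, Coxsackie B4, respiratory syncytial) or Vero (Coxsackie B4, Sindbis, Punta Toro) cultures. Incubated 3–6 days at 37 °C. Mean ± SEM of three independent tests.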

Coxsackievirus B4 [2] = assay: Antiviral activity against Human coxsackievirus B4 infected in human HeLa cells assessed as reduction in virus-induced cytopathic effect incubated for 3 to 6 days by light microscopic analysis; type: functional, organism-based; conditions: Enterovirus B
In short: (§1)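 CPE reduction assay: virus and serial compound dilutions added together to subconfluent HeLa (vesicular stomatitis, Coxsackie B4, respiratory syncytial) or Vero (Coxsackie B4, Sindbis, Punta Toro) cultures. Incubated 3–6 days at 37 °C. […] Mean ± SEM of three independent tests.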

[3] = tested on: Respiratory syncytial virus; assay: Antiviral activity against Respiratory syncytial virus infected in human HeLa cells assessed as reduction in virus-induced cytopathic effect incubated for 3 to 6 days by light microscopic analysis; type: functional, organism-based; in short: as §1
Human respirovirus 3 = assay: Antiviral activity against Human parainfluenza virus 3 infected in African green monkey Vero cells assessed as reduction in virus-induced cytopathic effect incubated for 3 to 6 days by light microscopic analysis; type: functional, organism-based; conditions: Human respirovirus 3, Vero
[4] = tested on: Mammalian orthoreovirus 1; assay: Antiviral activity against Mammalian orthoreovirus 1 infected in African green monkey Vero cells assessed as reduction in virus-induced cytopathic effect incubated for 3 to 6 days by light microscopic analysis; type: functional, organism-based; conditions: Mammalian orthoreovirus 1, Vero
Sindbis virus = assay: Antiviral activity against Sindbis virus infected in African green monkey Vero cells assessed as reduction in virus-induced cytopathic effect incubated for 3 to 6 days by light microscopic analysis; type: functional, organism-based; in short: as §1
Coxsackievirus B4 [5] = assay: Antiviral activity against Human coxsackievirus B4 infected in African green monkey Vero cells assessed as reduction in virus-induced cytopathic effect incubated for 3 to 6 days by light microscopic analysis; type: functional, organism-based; conditions: Enterovirus B; in short: as §1
Punta Toro virus = assay: Antiviral activity against Punta Toro virus infected in African green monkey Vero cells assessed as reduction in virus-induced cytopathic effect incubated for 3 to 6 days by light microscopic analysis; type: functional, organism-based; in short: as §1
Human alphaherpesvirus 1 = assay: Antiviral activity against Herpes simplex virus 1 infected in human HEL cells assessed as reduction in virus-induced cytopathic effect incubated for 3 to 6 days by light microscopic analysis; type: functional, cell-based; conditions: Human alphaherpesvirus 1, HEL
Human alphaherpesvirus 2 = assay: Antiviral activity against Herpes simplex virus 2 infected in human HEL cells assessed as reduction in virus-induced cytopathic effect incubated for 3 to 6 days by light microscopic analysis; type: functional, cell-based; conditions: Human alphaherpesvirus 2, HEL
Vaccinia virus = assay: Antiviral activity against Vaccinia virus infected in human HEL cells assessed as reduction in virus-induced cytopathic effect incubated for 3 to 6 days by light microscopic analysis; type: functional, organism-based; conditions: Orthopoxvirus vaccinia
[6] = tested on: Human immunodeficiency virus 1; assay: Antiviral activity against Human immunodeficiency virus 1 infected in human MT4 cells assessed as reduction in virus-induced cytopathic effect incubated for 3 to 6 days by light microscopic analysis; type: functional, organism-based; conditions: Human immunodeficiency virus 1, MT4
[7] = tested on: Human immunodeficiency virus 2; assay: Antiviral activity against Human immunodeficiency virus 2 infected in human MT4 cells assessed as reduction in virus-induced cytopathic effect incubated for 3 to 6 days by light microscopic analysis; type: functional, organism-based; conditions: Human immunodeficiency virus 2, MT4
Influenza A virus = assay: Antiviral activity against influenza A virus infected in dog MDCK cells assessed as reduction in virus-induced cytopathic effect incubated for 3 to 6 days by light microscopic analysis; type: functional, organism-based
In short: (§2)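 MDCK cells, subconfluent, received influenza A or B virus together with serial compound dilutions. Incubated 3–6 days at 35 °C.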

Influenza B virus = assay: Antiviral activity against influenza B virus infected in dog MDCK cells assessed as reduction in virus-induced cytopathic effect incubated for 3 to 6 days by light microscopic analysis; type: functional, organism-based; in short: as §2
Feline coronavirus = assay: Antiviral activity against Feline coronavirus infected in cat CRFK cells assessed as reduction in virus-induced cytopathic effect incubated for 3 to 6 days by light microscopic analysis; type: functional, organism-based; conditions: Alphacoronavirus 1, CRFK
Felid alphaherpesvirus 1 = assay: Antiviral activity against Feline herpesvirus infected in cat CRFK cells assessed as reduction in virus-induced cytopathic effect incubated for 3 to 6 days by light microscopic analysis; type: functional, organism-based; conditions: Felid alphaherpesvirus 1, CRFK
[8] = Cytotoxicity against human HEL cells assessed as changes in cell morphology incubated for 3 to 6 days by light microscopy; type: cell-based; conditions: time 3-6 day
In short: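 Human embryonic lung fibroblasts incubated with serial compound dilutions alongside the antiviral assays, 37 °C, 3–6 days. Morphology inspected by light microscopy; minimal cytotoxic concentration taken as lowest concentration giving minimal morphological change.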

[9] = Cytotoxicity against cat CRFK cells assessed as reduction in cell viability incubated for 3 to 6 days by MTS assay; type: cell-based, Felis catus; conditions: time 3-6 day
In short: (§3)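 CRFK or MT4 cells were exposed to serial compound dilutions alongside the antiviral assays for 3–6 days at 37 °C.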

MT4 = assay: Cytotoxicity against human MT4 cells assessed as reduction in cell viability incubated for 3 to 6 days by MTS assay; type: cell-based; conditions: time 3-6 day; in short: as §3
[10] = Cytotoxicity against human HeLa cells assessed as changes in cell morphology incubated for 3 to 6 days by light microscopic analysis; type: cell-based; conditions: time 3-6 day
In short: (§4)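 Uninfected subconfluent cells (Vero or HeLa, as named) exposed to serial compound dilutions in parallel with the CPE assays, 37 °C, 3–6 days. Cell morphology examined by light microscopy; MCC = minimal concentration causing microscopically detectable changes in morphology.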

[11] = Cytotoxicity against African green monkey Vero cells assessed as changes in cell morphology incubated for 3 to 6 days by light microscopy; type: cell-based; conditions: chlorocebus sabaeus, time 3-6 day; in short: as §4
[12] = Cytotoxicity against dog MDCK cells assessed as changes in cell morphology incubated for 3 to 6 days by light microscopy; type: cell-based, Canis lupus familiaris; conditions: time 3-6 day

| Structure (SMILES) | EC50 [1] [µg/mL] | EC50 (Coxsackievirus B4 [2]) | EC50 [3] | EC50 (Human respirovirus 3) | EC50 [4] | EC50 (Sindbis virus) [µg/mL] | EC50 (Coxsackievirus B4 [5]) | EC50 (Punta Toro virus) [µg/mL] | EC50 (Human alphaherpesvirus 1) [µg/mL] | EC50 (Human alphaherpesvirus 2) [µg/mL] | EC50 (Vaccinia virus) | EC50 [6] [µg/mL] | EC50 [7] [µg/mL] | EC50 (Influenza A virus; Influenza A virus, MDCK) [µg/mL] | EC50 (Influenza B virus) [µg/mL] | EC50 (Feline coronavirus) | EC50 (Felid alphaherpesvirus 1) | MCC [8] | CC50 ([9]; crfk) [µg/mL] | CC50 (MT4) [µg/mL] | other results |
| --- | --- | --- | --- | --- | --- | --- | --- | --- | --- | --- | --- | --- | --- | --- | --- | --- | --- | --- | --- | --- | --- |
| CCCN1C(=O)CS/C1=N\NC(=O)c1[nH]c2ccc(F)cc2c1-c1ccccc1 | > 100 | > 100 µg/mL | > 100 µg/mL | > 100 µg/mL | > 100 µg/mL | > 100 | > 100 µg/mL | > 100 | > 100 | > 100 | > 100 µg/mL | > 100 | > 100 | > 100 | > 100 | > 100 µg/mL | > 100 µg/mL | > 100 µg/mL | > 100 | > 125 |  |
| CCCCNC(=S)NNC(=O)c1[nH]c2ccc(F)cc2c1-c1ccccc1 | > 100 | > 100 µg/mL | > 100 µg/mL | > 100 µg/mL | > 100 µg/mL | > 100 | > 100 µg/mL | > 100 | > 100 | > 100 | > 100 µg/mL | > 100 | > 100 | > 100 | > 100 | > 100 µg/mL | > 100 µg/mL | > 10 µg/mL | 1.4 | 11 (≈ 28.6 µM) | MCC [10]: 4 µg/mL; MCC [11]: 10 µg/mL; MCC [12]: 10 µg/mL |
| C=CCN1C(=O)CS/C1=N\NC(=O)c1[nH]c2ccc(F)cc2c1-c1ccccc1 | > 100 | > 100 µg/mL | > 100 µg/mL | > 100 µg/mL | > 100 µg/mL | > 100 | > 100 µg/mL | > 100 | > 100 | > 100 | > 100 µg/mL | > 100 | > 100 | > 100 | > 100 | > 100 µg/mL | > 100 µg/mL | > 100 µg/mL | > 100 | > 125 |  |
| O=c1[nH]c(=O)n([C@H]2C[C@H](O)[C@@H](CO)O2)cc1/C=C/Br [BRIVUDINE] |  |  |  |  |  |  |  |  |  |  | 22 µM |  |  |  |  |  |  |  |  |  |  |
| Nc1nc2c(ncn2COC(CO)CO)c(=O)[nH]1 [GANCICLOVIR] |  |  |  |  |  |  |  |  |  |  | > 100 µM |  |  |  |  | > 100 µM | 7.4 µM | > 100 µM |  |  | CC50 ([9]; CRFK cells, read-out: CC50): > 100 µM |
| NC(=O)c1ncn([C@@H]2O[C@H](CO)[C@@H](O)[C@H]2O)n1 [RIBAVIRIN] |  | 61 µM | 15 µM | > 250 µM | > 250 µM |  | > 250 µM |  |  |  |  |  |  |  |  |  |  | > 250 µM |  |  | MCC [10]: > 250 µM; MCC [11]: > 250 µM; EC50 (Influenza A virus; mdck): 8.9 µM |
| Cc1cn([C@H]2C[C@H](N=[N+]=[N-])[C@@H](CO)O2)c(=O)[nH]c1=O [ZIDOVUDINE] |  |  |  |  |  |  |  |  |  |  |  |  |  |  |  |  |  |  |  | > 25 |  |
